ChEMBL document CHEMBL4725473, “A Chemical Probe for the Methyl Transferase PRMT5 with a Novel Binding Mode” (ACS Med Chem Lett, 2020)
One block for each molecule: values may come before it. Active and inactive are the calls of the source. The calls are words filed in the database; no cut-off is given here.

Columns and labels:
[1] = biological target: T1, PRMT5/MEP50 complex (Homo sapiens, UniProt O14744); test: (§1) Inhibition of full-length human N-terminal FLAG-tagged PRMT5/full length N-terminal His6-tagged MEP50 (unknown origin) expressed in baculovirus infected Sf9 insect cells assessed as reduction of S-adenosyl-L-homocysteine formation using human recombinant histone H2A (1 to 130 residues) and S-adenosyl-L-methionine as substrate after 60 mins by rapidfire mass spectrometry analysis
T1 sequence (O14744 whole entry, the tested form may be a part): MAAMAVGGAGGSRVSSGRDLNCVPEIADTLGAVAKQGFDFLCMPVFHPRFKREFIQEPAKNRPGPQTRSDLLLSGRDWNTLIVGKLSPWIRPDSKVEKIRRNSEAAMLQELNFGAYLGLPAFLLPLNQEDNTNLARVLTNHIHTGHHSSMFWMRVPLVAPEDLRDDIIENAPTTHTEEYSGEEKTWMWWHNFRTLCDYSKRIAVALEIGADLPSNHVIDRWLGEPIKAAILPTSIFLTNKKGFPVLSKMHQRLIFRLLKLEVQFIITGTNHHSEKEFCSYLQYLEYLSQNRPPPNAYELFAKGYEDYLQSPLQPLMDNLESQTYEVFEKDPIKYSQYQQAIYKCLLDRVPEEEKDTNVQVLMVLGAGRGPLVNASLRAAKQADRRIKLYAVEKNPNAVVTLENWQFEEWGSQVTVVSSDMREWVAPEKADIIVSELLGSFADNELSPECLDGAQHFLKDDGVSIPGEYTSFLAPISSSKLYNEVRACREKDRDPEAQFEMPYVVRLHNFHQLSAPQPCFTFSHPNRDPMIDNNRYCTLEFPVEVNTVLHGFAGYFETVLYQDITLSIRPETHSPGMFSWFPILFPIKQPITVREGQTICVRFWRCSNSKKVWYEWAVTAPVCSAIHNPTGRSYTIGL
T1 sequence (Q9BQA1 whole entry, further chain, the tested form may be a part): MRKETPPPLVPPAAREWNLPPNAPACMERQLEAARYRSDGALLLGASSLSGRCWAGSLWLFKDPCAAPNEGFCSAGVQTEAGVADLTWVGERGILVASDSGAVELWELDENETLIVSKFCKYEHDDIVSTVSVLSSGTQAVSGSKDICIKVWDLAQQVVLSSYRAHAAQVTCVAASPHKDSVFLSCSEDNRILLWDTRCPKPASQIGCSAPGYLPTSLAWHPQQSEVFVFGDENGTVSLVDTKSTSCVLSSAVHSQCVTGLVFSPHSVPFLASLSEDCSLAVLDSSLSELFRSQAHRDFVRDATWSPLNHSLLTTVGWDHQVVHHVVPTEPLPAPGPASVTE
Method in brief: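 PRMT5–MEP50 complex at 5.0 nM in assay; recombinant human histone H2A as substrate. Read-out is the decrease in SAM→SAH conversion, measured by RapidFire high-throughput mass spectrometry. IC50 reported as mean of n ≥ 2.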

[2] = biological target: Protein arginine N-methyltransferase 5 (Homo sapiens, UniProt O14744); test: Inhibition of PRMT5 in human A549 cells assessed as reduction in arginine dimethylation of SmD1/3 after 48 hrs by Hoechst Stain/ CellMask Deep Red Stain based immunohistochemistry method; type: cell-based
Sequence of Protein arginine N-methyltransferase 5 (O14744 whole entry): as the sequence (O14744 whole entry, the tested form may be a part) above
Method in brief: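 A549 cells treated with compound for 48 h (2 days). Symmetric arginine dimethylation of SmD1/3 measured by immunofluorescence microscopy as the nuclear/cytoplasmic intensity ratio, normalized to DMSO control. Concentration–response curves; mean ± SE of at least three replicates (n ≥ 3).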

[3] = biological target: T2, PRMT5/MEP50 complex (Homo sapiens) (UniProt O14744+Q9BQA1); test: as §1, with “Competitive inhibition” for “Inhibition”, “using varying concentrations of” for “using”, “80” for “60”
[4] = biological target: T2, PRMT5/MEP50 complex (Homo sapiens); test: as §1, with “Non-competitive inhibition” for “Inhibition”, “and varying concentrations of” for “and”, “80” for “60”
[5] = test system: A549; test: Cytotoxicity against human A549 cells assessed as cell viability up to 10 uM incubated for 48 hrs by Hoechst staining based fluorescence microscopic analysis; details: a549, 48 h
[6] = biological target: Histone-lysine N-methyltransferase EHMT2 (Homo sapiens) (UniProt Q96KQ7); test: Inhibition of N-terminal GST-fused recombinant human EHMT2 (786 to 1210 residues) expressed in Escherichia coli using histone H3 (1 to 21) as substrate at 10 uM by radiometric HotSpot assay relative to control
Sequence of Histone-lysine N-methyltransferase EHMT2 (Homo sapiens) (Q96KQ7 whole entry, the tested form may be a part): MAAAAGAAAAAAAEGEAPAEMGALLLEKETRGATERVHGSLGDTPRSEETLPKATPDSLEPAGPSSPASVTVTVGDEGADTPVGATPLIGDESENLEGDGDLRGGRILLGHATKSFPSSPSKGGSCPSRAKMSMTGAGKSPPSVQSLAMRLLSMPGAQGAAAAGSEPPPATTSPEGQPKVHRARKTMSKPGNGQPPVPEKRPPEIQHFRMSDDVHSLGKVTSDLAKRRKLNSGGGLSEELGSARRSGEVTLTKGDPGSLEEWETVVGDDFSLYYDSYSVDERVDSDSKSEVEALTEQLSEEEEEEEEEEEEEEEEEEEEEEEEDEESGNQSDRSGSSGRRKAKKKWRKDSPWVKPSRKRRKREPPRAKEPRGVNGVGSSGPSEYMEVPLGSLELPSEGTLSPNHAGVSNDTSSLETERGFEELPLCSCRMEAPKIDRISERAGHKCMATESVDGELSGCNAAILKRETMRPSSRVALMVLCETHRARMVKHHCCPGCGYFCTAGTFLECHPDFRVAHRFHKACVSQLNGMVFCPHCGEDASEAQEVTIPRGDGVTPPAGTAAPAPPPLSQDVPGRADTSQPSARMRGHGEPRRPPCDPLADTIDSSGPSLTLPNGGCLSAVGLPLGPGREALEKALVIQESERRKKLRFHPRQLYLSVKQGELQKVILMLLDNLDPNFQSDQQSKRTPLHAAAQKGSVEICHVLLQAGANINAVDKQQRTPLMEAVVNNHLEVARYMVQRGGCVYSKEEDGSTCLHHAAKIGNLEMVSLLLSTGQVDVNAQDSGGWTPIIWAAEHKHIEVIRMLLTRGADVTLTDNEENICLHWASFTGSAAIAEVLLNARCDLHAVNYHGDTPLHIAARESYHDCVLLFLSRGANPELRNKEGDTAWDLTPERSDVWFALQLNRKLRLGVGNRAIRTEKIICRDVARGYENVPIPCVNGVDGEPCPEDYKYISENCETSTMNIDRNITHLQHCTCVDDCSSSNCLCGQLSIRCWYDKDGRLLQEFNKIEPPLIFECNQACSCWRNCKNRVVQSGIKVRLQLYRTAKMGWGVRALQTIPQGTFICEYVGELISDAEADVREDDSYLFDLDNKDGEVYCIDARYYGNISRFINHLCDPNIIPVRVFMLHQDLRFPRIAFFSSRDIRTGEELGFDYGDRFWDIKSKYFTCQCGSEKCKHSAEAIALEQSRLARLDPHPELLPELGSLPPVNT
Method in brief: (§2)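 Selectivity panel of 21 purified recombinant human arginine and lysine methyltransferases. Compound tested at a single 10 μM concentration; percent inhibition of each enzyme reported.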

[7] = biological target: T1, PRMT5/MEP50 complex; test: Binding affinity to N-terminal FLAG-tagged human PRMT5 (1 to 637 residues)/N-terminal thrombin His-tagged MEP50 (2 to 342 residues) expressed in baculovirus infected Sf21 cells by streptavidin coated sensor chip based surface plasmon resonance analysis
[8] = species on record: Homo sapiens; test: Inhibition of recombinant human N-terminal His-tagged MLL1 (3745 to 3969 residues)/human WDR5 (22 to 334)/human RbBP5 (1 to 538)/human Ash2L (2 to 534)/human DPY30 (1 to 99) expressed in Escherichia coli using nucleosome as substrate at 10 uM by radiometric HotSpot assay relative to control; method in brief: as §2
[9] = biological target: Histone-lysine N-methyltransferase PRDM9 (Homo sapiens) (UniProt Q9NQV7); test: Inhibition of recombinant human N-terminal GST-tagged PRDM9 (2 to 414 residues) expressed in baculovirus infected Sf9 cells using histone H3 as substrate at 10 uM by radiometric HotSpot assay relative to control; method in brief: as §2
Sequence of Histone-lysine N-methyltransferase PRDM9 (Homo sapiens) (Q9NQV7 whole entry, the tested form may be a part): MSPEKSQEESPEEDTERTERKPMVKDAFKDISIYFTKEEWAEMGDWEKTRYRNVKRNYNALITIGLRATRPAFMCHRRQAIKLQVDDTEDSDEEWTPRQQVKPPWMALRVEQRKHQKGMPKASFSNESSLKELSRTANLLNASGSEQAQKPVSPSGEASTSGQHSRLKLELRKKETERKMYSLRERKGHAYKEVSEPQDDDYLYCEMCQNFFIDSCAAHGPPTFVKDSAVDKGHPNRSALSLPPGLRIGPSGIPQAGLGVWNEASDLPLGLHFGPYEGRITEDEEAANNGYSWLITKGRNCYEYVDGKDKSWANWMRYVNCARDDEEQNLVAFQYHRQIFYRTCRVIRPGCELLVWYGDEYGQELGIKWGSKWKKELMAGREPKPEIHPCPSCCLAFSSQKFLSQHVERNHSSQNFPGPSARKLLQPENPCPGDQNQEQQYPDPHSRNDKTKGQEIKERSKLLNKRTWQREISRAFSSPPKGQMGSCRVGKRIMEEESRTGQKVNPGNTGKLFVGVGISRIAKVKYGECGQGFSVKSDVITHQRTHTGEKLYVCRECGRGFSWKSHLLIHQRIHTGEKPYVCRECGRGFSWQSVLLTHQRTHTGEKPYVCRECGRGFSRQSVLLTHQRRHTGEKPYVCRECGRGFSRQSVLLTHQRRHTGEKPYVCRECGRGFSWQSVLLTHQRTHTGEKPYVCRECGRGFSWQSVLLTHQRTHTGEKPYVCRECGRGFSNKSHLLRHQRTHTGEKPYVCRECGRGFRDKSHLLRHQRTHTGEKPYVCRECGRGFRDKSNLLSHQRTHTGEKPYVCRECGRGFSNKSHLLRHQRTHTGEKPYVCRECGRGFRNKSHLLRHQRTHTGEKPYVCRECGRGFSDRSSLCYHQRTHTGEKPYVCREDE

[10] = biological target: N-lysine methyltransferase SMYD2 (Homo sapiens) (UniProt Q9NRG4); test: Inhibition of recombinant human N-terminal His-tagged SMYD2 (2 to 433 residues) expressed in Escherichia coli using histone H4 as substrate at 10 uM by radiometric HotSpot assay relative to control; method in brief: as §2
[11] = biological target: Histone-lysine N-methyltransferase KMT5B (Homo sapiens) (UniProt Q4FZB7); test: Inhibition of recombinant human N-terminal GST-tagged SUV420H1 (2 to 393 residues ) expressed in baculovirus infected Sf9 cells using core histone as substrate at 10 uM by radiometric HotSpot assay relative to control; method in brief: as §2
[12] = biological target: Histone-lysine N-methyltransferase SETD7 (Homo sapiens) (UniProt Q8WTS6); test: Inhibition of recombinant human full length C-terminal His-tagged SETD7 expressed in Escherichia coli using core histone as substrate at 10 uM by radiometric HotSpot assay relative to control; method in brief: as §2
[13] = biological target: N-lysine methyltransferase KMT5A (Homo sapiens) (UniProt Q9NQR1); test: Inhibition of recombinant human GST-tagged SETD8 (195 to 352 residues) expressed in Escherichia coli using nucleosome as substrate at 10 uM by radiometric HotSpot assay relative to control; method in brief: as §2
Sequence of N-lysine methyltransferase KMT5A (Homo sapiens) (Q9NQR1 whole entry, the tested form may be a part): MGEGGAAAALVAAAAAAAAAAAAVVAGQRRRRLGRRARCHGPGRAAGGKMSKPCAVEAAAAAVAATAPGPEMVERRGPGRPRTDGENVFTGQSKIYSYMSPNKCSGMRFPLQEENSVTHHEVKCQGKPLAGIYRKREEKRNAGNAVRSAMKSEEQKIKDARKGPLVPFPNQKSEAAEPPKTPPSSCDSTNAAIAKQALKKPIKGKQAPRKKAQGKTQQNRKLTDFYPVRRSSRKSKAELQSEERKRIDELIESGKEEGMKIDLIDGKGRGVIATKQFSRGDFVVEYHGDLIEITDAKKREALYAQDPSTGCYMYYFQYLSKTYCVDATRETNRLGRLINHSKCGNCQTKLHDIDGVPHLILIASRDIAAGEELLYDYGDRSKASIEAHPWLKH

[14] = species on record: Homo sapiens; test: Inhibition of recombinant human N-terminal His-tagged EZH2 (2 to 746)/human recombinant AEBP2 (2 to 517)/human recombinant EED (2 to 441)/human recombinant RbAp48 (2 to 425)/human recombinant SUZ12 (2 to 739) expressed in baculovirus infected insect cells using core histone as substrate at 10 uM by radiometric HotSpot assay relative to control; method in brief: as §2
[15] = biological target: Histone-lysine N-methyltransferase SETD1B (Homo sapiens) (UniProt Q9UPS6); test: Inhibition of recombinant human N- terminal GST-tagged SET1B (1629 to 1923 residues) expressed in Escherichia coli using core histone as substrate at 10 uM by radiometric HotSpot assay relative to control; method in brief: as §2
[16] = biological target: Histone-lysine N-methyltransferase 2D (Homo sapiens) (UniProt O14686); test: Inhibition of recombinant human N- terminal His-tagged MLL2 (5319 to 5537 residues) expressed in Escherichia coli using core histone as substrate at 10 uM by radiometric HotSpot assay relative to control; method in brief: as §2
[17] = biological target: Histone-lysine N-methyltransferase SUV39H1 (Homo sapiens) (UniProt O43463); test: Inhibition of recombinant human N-terminal fusion protein tagged and C-terminal His-tagged SUV39H1 (44 to 412 residues) expressed in Escherichia coli using nucleosome as substrate at 10 uM by radiometric HotSpot assay relative to control; method in brief: as §2
[18] = biological target: Histone-lysine N-methyltransferase SUV39H2 (Homo sapiens) (UniProt Q9H5I1); test: Inhibition of recombinant human C-terminal His-tagged SUV39H2 (48 to 410 residues) expressed in Escherichia coli using nucleosome as substrate at 10 uM by radiometric HotSpot assay relative to control; method in brief: as §2
[19] = biological target: Histone-lysine N-methyltransferase, H3 lysine-79 specific (Homo sapiens) (UniProt Q8TEK3); test: Inhibition of recombinant human N-terminal GST-tagged DOT1L (1 to 416 residues) expressed in Escherichia coli using nucleosome as substrate at 10 uM by radiometric HotSpot assay relative to control; method in brief: as §2
[20] = biological target: T2, PRMT5/MEP50 complex (Homo sapiens); test: Inhibition of recombinat human N-terminal Flag-tagged PRMT5 (2 to 637 residues)/ N-terminal His-tagged MEP50 (2 to 342 residues) (unknown origin) expressed in baculovirus infected Sf9 cells using recombinant human histone H2A (1 to 130 residues) as substrate at 10 uM by radiometric HotSpot assay relative to control; method in brief: as §2
[21] = biological target: Protein arginine N-methyltransferase 7 (Homo sapiens) (UniProt Q9NVM4); test: Inhibition of recombinant human N-terminal His-tagged full length PRMT7 (2 to 692 residues) expressed in baculovirus system using GST-GAR as substrate at 10 uM by radiometric HotSpot assay relative to control; method in brief: as §2
[22] = biological target: Protein arginine N-methyltransferase 6 (Homo sapiens) (UniProt Q96LA8); test: Inhibition of recombinant human His-tagged PRMT6 (2 to end residues) expressed in Escherichia coli using histone H3 as substrate at 10 uM by radiometric HotSpot assay relative to control; method in brief: as §2
Sequence of Protein arginine N-methyltransferase 6 (Homo sapiens) (Q96LA8 whole entry, looked up): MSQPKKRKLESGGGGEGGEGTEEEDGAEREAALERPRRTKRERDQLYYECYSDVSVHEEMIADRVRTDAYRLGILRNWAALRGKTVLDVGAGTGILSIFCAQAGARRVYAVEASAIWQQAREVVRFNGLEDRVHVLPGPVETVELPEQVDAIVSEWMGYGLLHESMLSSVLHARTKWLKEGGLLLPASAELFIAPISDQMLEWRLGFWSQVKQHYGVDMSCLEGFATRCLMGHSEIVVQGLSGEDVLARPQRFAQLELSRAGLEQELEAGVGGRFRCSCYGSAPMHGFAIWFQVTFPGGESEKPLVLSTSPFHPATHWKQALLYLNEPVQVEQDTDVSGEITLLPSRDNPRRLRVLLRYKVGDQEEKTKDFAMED

[23] = biological target: Protein arginine N-methyltransferase 1 (Homo sapiens) (UniProt Q99873); test: Inhibition of recombinant human GST-tagged PRMT1 (2 to end residues) expressed in Escherichia coli using histone H4 as substrate at 10 uM by radiometric HotSpot assay relative to control; method in brief: as §2
[24] = biological target: Protein arginine N-methyltransferase 3 (Homo sapiens) (UniProt O60678); test: Inhibition of recombinant human His-tagged PRMT3 (2 to end residues) expressed in Escherichia coli using histone H4 as substrate at 10 uM by radiometric HotSpot assay relative to control; method in brief: as §2
Sequence of Protein arginine N-methyltransferase 3 (Homo sapiens) (O60678 2-531 limits assumed): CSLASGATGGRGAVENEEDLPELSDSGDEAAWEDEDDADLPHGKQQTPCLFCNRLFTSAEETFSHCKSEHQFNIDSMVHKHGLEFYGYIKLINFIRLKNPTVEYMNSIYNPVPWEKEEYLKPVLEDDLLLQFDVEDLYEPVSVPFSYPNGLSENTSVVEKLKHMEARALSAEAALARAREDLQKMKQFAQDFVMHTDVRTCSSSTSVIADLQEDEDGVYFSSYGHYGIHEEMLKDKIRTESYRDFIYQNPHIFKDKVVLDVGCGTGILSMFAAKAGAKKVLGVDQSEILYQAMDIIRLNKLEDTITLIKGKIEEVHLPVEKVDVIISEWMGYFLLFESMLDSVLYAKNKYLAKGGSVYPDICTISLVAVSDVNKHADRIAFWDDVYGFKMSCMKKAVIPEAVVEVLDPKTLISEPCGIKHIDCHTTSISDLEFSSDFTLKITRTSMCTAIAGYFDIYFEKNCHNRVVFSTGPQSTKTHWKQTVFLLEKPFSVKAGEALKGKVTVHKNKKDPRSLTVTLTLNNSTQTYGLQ

[25] = biological target: Histone-arginine methyltransferase CARM1 (Homo sapiens) (UniProt Q86X55); test: Inhibition of recombinant human FLAG-tagged PRMT4 (2 to end residues) expressed in FreeStyle HEK293-F cells using histone H3 as substrate at 10 uM by radiometric HotSpot assay relative to control; method in brief: as §2
[26] = biological target: Protein arginine N-methyltransferase 8 (Homo sapiens) (UniProt Q9NR22); test: Inhibition of recombinant human N-terminal and C-terminal His-tagged PRMT8 (61 to 394 residues) expressed in Escherichia coli using histone H4 as substrate at 10 uM by radiometric HotSpot assay relative to control; method in brief: as §2
[27] = biological target: Histone-lysine N-methyltransferase SETD2 (Homo sapiens) (UniProt Q9BYW2); test: Inhibition of recombinant human N-terminal GST-tagged SETD2 (1433 to 1711 residues) expressed in Escherichia coli using nucleosome as substrate at 10 uM by radiometric HotSpot assay relative to control; method in brief: as §2
[28] = biological target: Histone-lysine N-methyltransferase, H3 lysine-36 specific (Homo sapiens) (UniProt Q96L73); test: Inhibition of N-terminal His-tagged recombinant human NSD1 (1538 to 2696 residues) expressed in baculovirus infected insect cells using nucleosome as substrate at expressed in 10 uM by radiometric HotSpot assay relative to control; method in brief: as §2

SMILES: Nc1ncnc2c1ccn2[C@@H]1O[C@H](CN2CCCC23CCNCC3)[C@@H](O)[C@H]1O
IC50 [1]: 9.5 nM
IC50 [2]: 58 nM
inhibition [3]: Active
inhibition [4]: Active

SMILES: NCC[C@H]1CCCN1C[C@H]1O[C@@H](n2cnc3c(N)ncnc32)[C@H](O)[C@@H]1O
IC50 [1]: 340 nM

SMILES: Nc1ncnc2c1ncn2[C@@H]1O[C@H](CN2CCCC23CCCCC3)[C@@H](O)[C@H]1O
IC50 [1]: > 10000 nM

SMILES: Nc1ncnc2c1ncn2[C@@H]1O[C@H](CN2CCC(N)CC2)[C@@H](O)[C@H]1O
IC50 [1]: > 10000 nM

SMILES: Nc1ncnc2c1ncn2[C@@H]1O[C@H](CN2CCCC23CNC3)[C@@H](O)[C@H]1O
IC50 [1]: 740 nM

SMILES: CC(=O)N1CCC2(CCCN2C[C@H]2O[C@@H](n3cnc4c(N)ncnc43)[C@H](O)[C@@H]2O)CC1
IC50 [1]: > 10000 nM

SMILES: CN1CCC2(CCCN2C[C@H]2O[C@@H](n3ccc4c(N)ncnc43)[C@H](O)[C@@H]2O)CC1
inhibition [6]: < 25%
IC50 [1]: 48 nM
IC50 [2]: 200 nM
Kd [7]: 7.6 nM
inhibition [8]: < 25%
inhibition [9]: < 25%
inhibition [10]: < 25%
inhibition [11]: < 25%
inhibition [12]: < 25%
inhibition [13]: < 25%
inhibition [14]: < 25%
inhibition [15]: < 25%
inhibition [16]: < 25%
inhibition [17]: < 25%
inhibition [18]: < 25%
inhibition [3]: Active
inhibition [4]: Active
inhibition [19]: < 25%
inhibition [20]: > 90%
inhibition [21]: < 25%
inhibition [22]: < 25%
inhibition [23]: < 25%
inhibition [24]: < 25%
inhibition [25]: < 25%
inhibition [26]: < 25%
inhibition [27]: < 25%
inhibition [28]: < 25%

SMILES: NCC[C@@H]1CCCN1C[C@H]1O[C@@H](n2cnc3c(N)ncnc32)[C@H](O)[C@@H]1O
IC50 [1]: 83 nM
IC50 [2]: 2400 nM

Now from value to molecule, other results behind:

IC50 [1]: > 10000 nM
SMILES: Nc1ncnc2c1ncn2[C@@H]1O[C@H](CN2CCC3(CCNCC3)CC2)[C@@H](O)[C@H]1O

IC50 [1]: 370 nM
SMILES: Nc1ncnc2c1ncn2[C@@H]1O[C@H](CN2CCC23CCNCC3)[C@@H](O)[C@H]1O

IC50 [1]: 5400 nM
SMILES: Nc1ncnc2c1ncn2[C@@H]1O[C@H](CN2CCC3(CCNCC3)C2)[C@@H](O)[C@H]1O

IC50 [1]: 52 nM
IC50 [2]: 2300 nM
SMILES: Nc1ncnc2c1ncn2[C@@H]1O[C@H](CN2CCCC23CCNCC3)[C@@H](O)[C@H]1O
Activity [5]: Non-Toxic

IC50 [1]: 530 nM
SMILES: Nc1ncnc2c1ncn2[C@@H]1O[C@H](CN2CCCC3(CNC3)C2)[C@@H](O)[C@H]1O

IC50 [1]: 5100 nM
SMILES: Nc1ncnc2c1ncn2[C@@H]1O[C@H](CN2CCC23CNC3)[C@@H](O)[C@H]1O

IC50 [1]: 76000 nM
IC50 [2]: > 10000 nM
SMILES: Nc1ncnc2c1ncn2[C@@H]1O[C@H](CN2CCCC2)[C@@H](O)[C@H]1O

IC50 [1]: 2700 nM
SMILES: Nc1ncnc2c1ncn2[C@@H]1O[C@H](CN2CCCC23CCNC3)[C@@H](O)[C@H]1O (stereo in doubt; 3b)

IC50 [1]: > 10000 nM
SMILES: Nc1ncnc2c1ncn2[C@@H]1O[C@H](CN2CCC3(CCNC3)CC2)[C@@H](O)[C@H]1O

IC50 [1]: 3300 nM
SMILES: Nc1ncnc2c1ncn2[C@@H]1O[C@H](CN2CCCC23CCNC3)[C@@H](O)[C@H]1O (stereo in doubt; 3a)
